Data: ChEMBL document CHEMBL1681781, “Structure based design and syntheses of amino-1H-pyrazole amide derivatives as selective Raf kinase inhibitors in melanoma cells” (Bioorg Med Chem, 2011)
The source made the active and inactive calls. The rule behind the calls is not given here.

Key:
HS27 = experiment: Antiproliferative activity against human HS27 cells assessed as growth inhibition after 24 hrs by MTT assay; type: functional; details: HS27, 24 h
[1] = (§1) Antiproliferative activity against human A375P cells assessed as growth inhibition after 24 hrs by MTT assay; type: functional
In short: (§2)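 A375P cells kept in DMEM with 10% FBS and 1% penicillin/streptomycin at 37 °C under 5% CO2. Cells lifted with 0.05% trypsin–0.02% EDTA, seeded at 5 × 10^3 cells/well and left 24 h before dosing. Test compounds given as a 3-fold serial dilution over 12 points. Viability read by MTT reduction, absorbance at 590 nm.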

A375P = experiment: as §1; type: functional; in short: as §2
[2] = molecular target: RAF proto-oncogene serine/threonine-protein kinase (Homo sapiens, UniProt P04049); experiment: Inhibition of C-Raf assessed as [33P]gamma-ATP incorporation into substrate after 40 mins by scintillation counting
In short: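 Human C-RAF (5–10 mU) in 25 mM Tris pH 7.5, 0.02 mM EGTA, 10 mM Mg acetate, with 0.66 mg/mL myelin basic protein as substrate and [γ-33P]ATP. Reaction started by adding the Mg-ATP mix and run 40 min at room temperature. Stopped with 3% phosphoric acid, spotted on P30 filtermat, washed in 75 mM phosphoric acid and methanol, then scintillation counted.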

[3] = system: Serine/threonine-protein kinase B-raf (Homo sapiens), P15056 [V600E]; experiment: Inhibition of B-Raf V600E mutant
[4] = molecular target: Serine/threonine-protein kinase mTOR (Homo sapiens, UniProt P42345); experiment: inhibition of mTOR

Sequence of Serine/threonine-protein kinase B-raf (Homo sapiens), P15056 [V600E] (P15056 whole entry V600E): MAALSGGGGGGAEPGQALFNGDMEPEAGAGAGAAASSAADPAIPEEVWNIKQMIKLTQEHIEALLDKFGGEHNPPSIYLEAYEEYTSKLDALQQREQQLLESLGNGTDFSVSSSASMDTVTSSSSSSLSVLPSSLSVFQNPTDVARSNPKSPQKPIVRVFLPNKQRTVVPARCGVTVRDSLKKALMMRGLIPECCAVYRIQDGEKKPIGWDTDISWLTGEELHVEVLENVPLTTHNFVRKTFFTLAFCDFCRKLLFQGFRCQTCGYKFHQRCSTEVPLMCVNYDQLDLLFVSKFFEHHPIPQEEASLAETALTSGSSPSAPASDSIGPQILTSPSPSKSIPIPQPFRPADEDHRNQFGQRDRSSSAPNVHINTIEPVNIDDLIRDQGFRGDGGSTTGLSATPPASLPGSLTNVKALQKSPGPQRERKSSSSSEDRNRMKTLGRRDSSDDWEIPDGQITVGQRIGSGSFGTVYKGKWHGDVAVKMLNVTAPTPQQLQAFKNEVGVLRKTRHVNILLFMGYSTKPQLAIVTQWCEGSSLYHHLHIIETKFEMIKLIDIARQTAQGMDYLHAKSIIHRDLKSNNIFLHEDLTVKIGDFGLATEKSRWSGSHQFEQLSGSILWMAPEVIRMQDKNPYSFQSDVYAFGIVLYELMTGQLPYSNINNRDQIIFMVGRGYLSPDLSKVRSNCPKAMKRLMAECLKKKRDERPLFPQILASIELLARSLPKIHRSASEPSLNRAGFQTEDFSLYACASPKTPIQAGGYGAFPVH
Sequence of RAF proto-oncogene serine/threonine-protein kinase (P04049 whole entry): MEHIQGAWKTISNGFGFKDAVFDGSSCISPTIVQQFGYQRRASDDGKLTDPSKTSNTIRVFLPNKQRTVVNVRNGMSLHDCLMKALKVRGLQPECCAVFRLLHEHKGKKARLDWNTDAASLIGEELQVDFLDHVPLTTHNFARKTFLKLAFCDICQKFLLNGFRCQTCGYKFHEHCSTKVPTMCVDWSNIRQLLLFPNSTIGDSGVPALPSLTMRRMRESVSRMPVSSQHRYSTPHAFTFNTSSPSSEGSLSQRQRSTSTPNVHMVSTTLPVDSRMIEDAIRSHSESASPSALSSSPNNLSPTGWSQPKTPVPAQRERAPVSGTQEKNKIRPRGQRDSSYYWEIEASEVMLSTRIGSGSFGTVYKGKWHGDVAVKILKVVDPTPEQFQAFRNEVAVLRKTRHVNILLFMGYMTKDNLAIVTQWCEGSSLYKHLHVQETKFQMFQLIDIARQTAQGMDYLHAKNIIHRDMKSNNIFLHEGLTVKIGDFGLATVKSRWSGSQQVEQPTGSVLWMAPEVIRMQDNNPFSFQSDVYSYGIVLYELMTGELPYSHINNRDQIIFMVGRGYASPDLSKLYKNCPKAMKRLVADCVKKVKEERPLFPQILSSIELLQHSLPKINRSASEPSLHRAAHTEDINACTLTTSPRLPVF

GI50 (A375P)	SMILES	GI50 (HS27) [µM]	GI50 [1] [µM]	other results
	COc1ccc(Cn2ncc(NC(=O)c3cc(NC(=O)c4cc(-n5cnc(C)c5)cc(C(F)(F)F)c4)ccc3C)c2N)cc1	> 30	11.3	
inactive	COc1ccc(Cn2ncc(NC(=O)c3ccc(NC(=O)Nc4ccc(Cl)cc4)cc3C)c2N)cc1	> 30		
inactive	COc1ccc(Cn2ncc(NC(=O)c3cc(NC(=O)c4ncc(-c5ccncc5)s4)ccc3C)c2N)cc1	> 30		
	COc1ccc(Cn2ncc(NC(=O)c3ccc(NC(=O)Nc4cc(C(F)(F)F)ccc4N4CCOCC4)cc3C)c2N)cc1	> 30	> 100	
	COc1ccc(Cn2ncc(NC(=O)c3cc(NC(=O)c4cccc(C(F)(F)F)c4)ccc3C)c2N)cc1	> 30	5.53	IC50 [2]: 0.0224 µM; inhibition [3]: inactive
inactive	COc1ccc(Cn2ncc(NC(=O)c3cc(NC(=O)c4ccnc(Cl)c4)ccc3C)c2N)cc1	> 30		
	COc1ccc(Cn2ncc(NC(=O)c3cc(NC(=O)Nc4ccc(C(F)(F)F)cc4)ccc3C)c2N)cc1	> 30	> 30	
inactive	COc1ccc(Cn2ncc(NC(=O)c3ccc(NC(=O)c4cnccn4)cc3C)c2N)cc1	> 30		
inactive	COc1ccc(Cn2ncc(NC(=O)c3ccc(NC(=O)c4cnn(-c5ccccc5)c4C(F)(F)F)cc3C)c2N)cc1	> 30		
	CNC(=O)c1cc(Oc2ccc(NC(=O)Nc3ccc(Cl)c(C(F)(F)F)c3)cc2)ccn1 [SORAFENIB]		5.58	
	COc1ccc(Cn2ncc(NC(=O)c3cc(NC(=O)c4cc(-c5ccc(Cl)cc5)on4)ccc3C)c2N)cc1	> 30	1.39	
	O=c1cc(N2CCOCC2)oc2c(-c3ccccc3)cccc12 [LY-294002]			IC50 [4]: 3.02 µM
	COc1ccc(Cn2ncc(NC(=O)c3ccc(NC(=O)Nc4ccc(Cl)c(C(F)(F)F)c4)cc3C)c2N)cc1	> 30	33.2	IC50 [2]: 8.32 µM; inhibition [3]: inactive
inactive	COc1ccc(Cn2ncc(NC(=O)c3cc(NC(=O)Nc4ccc(C(F)(F)F)cc4C(F)(F)F)ccc3C)c2N)cc1	> 30		
	COc1ccc(Cn2ncc(NC(=O)c3cc(NC(=O)c4ccc([N+](=O)[O-])c(C(F)(F)F)c4)ccc3C)c2N)cc1	> 30	27.9	
	Cc1ccc(NC(=O)Nc2ccc(Cl)c(C(F)(F)F)c2)cc1C(=O)Nc1cnn(Cc2ccccc2)c1N	> 30	15.9	
	COc1ccc(Cn2ncc(NC(=O)c3ccc(NC(=O)c4cc5ccccc5s4)cc3C)c2N)cc1	> 30	> 30	
inactive	COc1ccc(Cn2ncc(NC(=O)c3ccc(NC(=O)c4cc(C)on4)cc3C)c2N)cc1	> 30		

GI50 (A375P)	SMILES	GI50 (HS27) [µM]	GI50 [1] [µM]	other results
	COc1ccc(Cn2ncc(NC(=O)c3ccc(NC(=O)c4cc5ccccc5o4)cc3C)c2N)cc1	> 30	> 30	
inactive	COc1ccc(Cn2ncc(NC(=O)c3ccc(NC(=O)Nc4nccc(C(F)(F)F)n4)cc3C)c2N)cc1	> 30		
	COc1ccc(Cn2ncc(NC(=O)c3cc(NC(=O)Nc4cccc(Cl)c4)ccc3C)c2N)cc1	> 30	0.21	
	COc1ccc(Cn2ncc(NC(=O)c3ccc(NC(=O)Nc4cc(-n5cnc(C)c5)cc(C(F)(F)F)c4)cc3C)c2N)cc1	> 30	5.71	
	COc1ccc(Cn2ncc(NC(=O)c3ccc(NC(=O)Nc4cccc(Cl)c4)cc3C)c2N)cc1	> 30	36.5	
	COc1ccc(Cn2ncc(NC(=O)c3ccc(NC(=O)Nc4cccc(C(F)(F)F)c4)cc3C)c2N)cc1	> 30	> 30	
	COc1ccc(Cn2ncc(NC(=O)c3cc(NC(=O)Nc4cc(Cl)c(Cl)cc4Cl)ccc3C)c2N)cc1	> 30	11.4	
	COc1ccc(Cn2ncc(NC(=O)c3cc(NC(=O)c4cnn(-c5ccc(Cl)cc5)c4C(F)(F)F)ccc3C)c2N)cc1	> 30	> 30	
	COc1ccc(Cn2ncc(NC(=O)c3cc(NC(=O)c4cc(N5CCN(C)CC5)cc(C(F)(F)F)c4)ccc3C)c2N)cc1	> 30	4.51	IC50 [2]: 0.24 µM; inhibition [3]: inactive
	COc1ccc(Cn2ncc(NC(=O)c3ccc(NC(=O)Nc4ccc(Cl)c(Cl)c4)cc3C)c2N)cc1	> 30	4.12	
	COc1ccc(Cn2ncc(NC(=O)c3ccc(NC(=O)Nc4cc(N5CCOCC5)cc(C(F)(F)F)c4)cc3C)c2N)cc1	> 30	51.5	
inactive	COc1ccc(Cn2ncc(NC(=O)c3cc(NC(=O)NC4CCCCC4)ccc3C)c2N)cc1	> 30		
	O=C1Nc2ccc(I)cc2C1=Cc1cc(Br)c(O)c(Br)c1			IC50 [3]: 0.00386 µM
inactive	COc1ccc(Cn2ncc(NC(=O)c3cc(NC(=O)Nc4c(Cl)cccc4Cl)ccc3C)c2N)cc1	> 30		
	COc1ccc(Cn2ncc(NC(=O)c3ccc(NC(=O)c4cc(-c5ccc(Cl)cc5)on4)cc3C)c2N)cc1	> 30	24.9	
inactive	COc1ccc(Cn2ncc(NC(=O)c3cc(NC(=O)Nc4cc(C)no4)ccc3C)c2N)cc1	> 30		
inactive	COc1ccc(Cn2ncc(NC(=O)c3cc(NC(=O)c4ccc(-c5cc(C(F)(F)F)ccc5Cl)o4)ccc3C)c2N)cc1	> 30		
	COc1ccc(Cn2ncc(NC(=O)c3cc(NC(=O)Nc4ccc(Cl)cc4)ccc3C)c2N)cc1	> 30	8.73	
